Results taken from PubChem BioAssay AID1230 (PCMD, 2008).
The campaign covered roughly 210,000 compounds. About 220 (0.1%) were called active.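 Rule for the calls: active = signal enhancement of 30% or more; inactive = the rest.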 Shown is part of a subset that was picked to be rich in actives.

Biological target: E3 ubiquitin-protein ligase Mdm2 (Homo sapiens) (UniProt Q00987)
Test: MDM2-luciferase reporter signal enhancers, primary screen, MDM2 E3 ligase inhibitor project, cell-based, luminescence, 1536-well (AID 1230);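 note: higher signal means inhibition of MDM2 E3 ligase activity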
Conditions: cell-based MDM2 ubiquitination luciferase reporter, 2 h; at 5 µM; active compounds read high; 0 = plate control, 100 = twice control, blank-subtracted
In short: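 test system = mammalian cells stably expressing self-ubiquitinating, self-degrading MDM2 E3–luciferase fusion | quantity = 2000 cells/well | incubation = cell settling 4 h, compound treatment 2 h, both 37 °C | signal = luminescence with SteadyLite reagent, 15 min at room temperature | evaluation = % enhancement relative to plate controls after blank subtraction | benchmarks = plate controls and plate blanks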

Chain of E3 ubiquitin-protein ligase Mdm2 (Homo sapiens) (Q00987 whole entry, looked up): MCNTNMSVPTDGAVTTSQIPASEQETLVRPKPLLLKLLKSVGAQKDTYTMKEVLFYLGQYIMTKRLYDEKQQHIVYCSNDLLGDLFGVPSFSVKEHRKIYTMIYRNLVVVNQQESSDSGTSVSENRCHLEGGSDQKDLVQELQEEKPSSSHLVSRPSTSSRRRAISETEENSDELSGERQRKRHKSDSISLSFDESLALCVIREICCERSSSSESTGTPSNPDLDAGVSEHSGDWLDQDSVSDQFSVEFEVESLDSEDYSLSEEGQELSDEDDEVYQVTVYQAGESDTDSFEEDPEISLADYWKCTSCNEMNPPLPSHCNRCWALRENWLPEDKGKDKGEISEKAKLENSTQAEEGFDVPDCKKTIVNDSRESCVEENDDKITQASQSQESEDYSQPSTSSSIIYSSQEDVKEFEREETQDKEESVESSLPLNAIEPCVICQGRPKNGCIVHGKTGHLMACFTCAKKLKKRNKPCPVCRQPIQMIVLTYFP

Signal enhancement, inactive:
O=C(Nc1cccc(Cl)c1)Nc1nnc(-c2ccccc2)o1 -7.54%
COc1ccc(OCC(O)CNCCNc2nccc(C(F)(F)F)n2)cc1 (centres undefined) -12.4%
O=C(CCl)Nc1cccc(CP(=O)(c2ccccc2)c2ccccc2)c1 -14.8%
COC(=O)C1=C(N)Oc2cc(C)[nH]c(=O)c2C1c1ccc(Cl)cc1 (centres undefined) -10.2%
O=C(NCCCn1ccnc1)C(=O)NCC1OCCN1S(=O)(=O)c1cc(F)ccc1F (centres undefined) -1.11%
N#CCC(=O)N/N=C/c1cn(Cc2ccc3ccccc3c2)c2ccccc12 -6.67%
COC(=O)c1scc(S(=O)(=O)C(C)(C)C)c1-n1cccc1 -17%
CCCc1nc2c(c(=O)c3ccccc3n2C)c(=O)n1-c1cc(C)cc(C)c1 -9.46%
COc1cc(C(CCN2CCN(c3ccccc3)CC2)c2c(OC)cc(OC)c3ccc(=O)oc23)cc(OC)c1OC (centres undefined) 17.2%
Cc1ccc(/C=C/C(=O)O)cc1S(=O)(=O)N1CCC(Cc2ccccc2)CC1 -0.26%
O=C1CCCCC1C(=O)c1ccccc1 (centres undefined) -74.7%
COc1ccccc1OCC(=O)O/N=C(\N)c1ccccn1 -10.7%
O=C(NN1C(=O)C2C(C1=O)C1C=CC2C12CC2)c1ccccc1Cl (centres undefined) -6.98%
Brc1ccc2c(c1)[C@H]1OCC[C@H]1[C@@H](c1cccs1)N2 -17.3%
Cn1cccc1/C=N/NC(=O)CNc1cccc2ccccc12 -9.96%
CCOC(=O)CC1C(=O)NCCN1c1nc2c(C)cccn2c(=O)c1/C=C1\SC(=S)N(C(C)CC)C1=O (centres undefined) -24.8%
O=C1NC[C@@H](Cc2ccc(O)cc2)N(CCc2cccc(F)c2)C1=O 10.9%
COc1ccccc1C1CCN(c2ccc([N+](=O)[O-])cn2)CC1 -10.5%
CS(=O)(=O)c1ccc(Cl)c(NC(=O)Nc2ccccc2)c1 -9.46%
Cn1nc(C(C)(C)C)c(NC(=O)c2sccc2Cl)c1C(C)(C)C -2.73%
Cc1ccc(/C=N/NC(=S)Nc2cccc(S(=O)(=O)N(C)C)c2)o1 -13.3%
CCOc1c(Nc2cccc(Cl)c2)c(=O)c1=O -2.35%
CC(C)(C)c1cc(NC(=O)NN2CCOCC2)nn1-c1c(Cl)cc(Cl)cc1Cl -17.5%
COc1ccc(COCCN2CCN(S(=O)(=O)c3ccccc3)CCC2=O)cc1 16.8%
Cc1onc(-c2c(Cl)cccc2Cl)c1C(=O)NNC(=O)c1c(-c2c(Cl)cccc2Cl)noc1C -1.5%
O=C(Nc1ccc(F)cc1)c1cc2c(s1)CCCC2 -16.8%
N#CC1=C(N)Oc2c(ccc3cccnc23)C1c1ccncc1 (centres undefined) -12.4%
Cc1nc(/N=C(\N)NC(=O)NC2CCCCC2)nc2ccccc12 -4.72%
COc1ccc(CCNC(=O)C(=O)Nc2ccc3nc4n(c(=O)c3c2)CCCCC4)cc1OC 3.62%
CCC/C(C)=N\Nc1nc2c(c(=O)n(C)c(=O)n2C)n1C -9.83%
Cc1ccc(S(=O)(=O)NC(=O)N2CCCN(Cc3ccc(F)cc3)CC2)cc1 -8.58%
CCN(CC)CCn1c(N)c(S(=O)(=O)c2ccccc2)c2nc3ccccc3nc21 -7.92%
COc1ccc(/C=C/C(=O)Nc2ccc3c(c2)OCCO3)cc1OC -7.44%
Cc1ccc(NC(=O)OCc2cncs2)cc1 -21.3%
CC(=O)N1N=C(c2ccncc2)OC1(Cc1ccccc1)Cc1ccccc1 -11.4%
CCN(CC)CCn1cnc2c1c(=O)n(CCOC(=O)c1cc(OC)c(OC)c(OC)c1)c(=O)n2C 2.01%
CCCN(c1ccc(C)cc1)c1nc(=O)c2cccnc2s1 -10%
CSc1nnc(SCc2nc3sc(C(=O)O)c(C)c3c(=O)[nH]2)s1 -16.2%
COc1ccc(Cc2cc(-c3ccc(F)cc3)n[nH]c2=O)cc1 -10.5%
COC(=O)N(NC(=O)C(O)(C(C)C)C(C)C)c1ccccc1 -12.4%
CCO[C@@H]1OC(C(=O)NC2CC2)=C[C@H](C)[C@H]1CCCO -12.6%
COCc1cc(=O)oc2cc(NS(=O)(=O)c3ccc(C)cc3)ccc12 -14.3%
COc1ccc(NC(=O)CSc2ncnc3[nH]ncc23)cc1 -3.15%
O=C(CCCCCN1C(=O)c2cccc3cccc(c23)C1=O)NCc1ccco1 -8.79%
CCCC(=O)Nc1nnc(-c2ccccc2)o1 -6.24%
Nc1ccccc1SC(C[N+](=O)[O-])c1ccccc1 (centres undefined) -3.83%
CC1=NOC(=O)/C1=C\c1ccccc1 -4.01%
CCOC(=O)/C=C/CN(C(=O)OC(C)(C)C)S(=O)(=O)N1CC=CC1 1.19%
Cc1cc(Nc2ccc(N3CCOCC3)cc2)c2cccc(C)c2n1 5.92%
O=C(Oc1ccccc1C(=S)N1CCCCC1)c1cc([N+](=O)[O-])cc([N+](=O)[O-])c1 -1.87%
c1csc(-c2nnc(COc3ncnc4sccc34)o2)c1 -10.9%
CSc1nnnn1-c1c(C)cc(C)cc1C -3.25%
COc1ccc(NC2=CC(=S)NC(C)(C)C2)cc1 -2.53%
COc1c(N2CCN(C(=S)Nc3ccccc3F)C(C)C2)c(F)cc2c(=O)c(C(=O)O)cn(C3CC3)c12 (centres undefined) 0.25%
COc1cc(OC)c2ccc(=O)oc2c1C(CCN1CCN(c2ccccc2)CC1)c1ccc2c(c1)OCO2 (centres undefined) 6.23%
CSc1sc(C(=O)NC(=O)NCc2cccnc2)c(C)c1-c1ccon1 -12.8%
Cc1noc(C)c1-c1nc(CSc2ccc(Cl)cc2)no1 -16.2%
Nc1ccc(-c2nnc(-c3ccc(-c4ccccc4)cc3)o2)cc1 -17.1%
CCS(=O)(=O)c1cc([N+](=O)[O-])c(Sc2ccccc2N)s1 -43.9%
O=C(NC(=O)c1cc(OCC(F)(F)F)ccc1OCC(F)(F)F)Nc1ccccc1 -3.24%
CCOC(=O)C(=CNNc1ccsc1C(=O)OC)C(=O)OCC -27.3%
CC(C)(C)CN1C(=O)C(=O)NC[C@H]1Cc1cccc2ccccc12 -5.59%
COCCn1c(=NC(=O)c2ccccc2[N+](=O)[O-])sc2cc(S(C)(=O)=O)ccc21 -5.21%
CN(C)c1cc(-c2ccc(F)cc2)oc(=O)c1Cl -15.5%
Oc1c(CN2CCN(c3ccc(F)cc3)CC2)cc(Cl)c2cccnc12 9.75%
Cc1cccc(-[n+]2c(-c3cccc(Br)c3)[nH]c3nc4ccccc4nc32)c1 -76.7%
O=C(CCc1ccccc1)NNc1ccc(F)cc1 -12.4%
C/C(=N\NC(N)=S)c1ccncc1 -0.15%
Cc1onc(NC(=O)c2ccc([N+](=O)[O-])o2)c1Br -5.7%
CC(=O)c1ccc(S(=O)(=O)N2CCN(C(=O)/C=C/c3ccc4ccccc4n3)CC2)cc1 -8.84%
O=S(=O)(Nc1ccc(OC(F)(F)F)cc1)c1cccc2nonc12 7.33%
CC1(C)CCSC(/C=C/c2ccccc2)=N1 3.53%
CCOC(=O)Cn1c(N)c(C(=O)OC)sc1=S -0.11%
COc1ccc(C(=O)Nc2ccc(NC(=O)C(C)C)nc2)cc1 -20.6%
CCCN(CCC)c1ccc(C(O)c2nnc(-c3ccccc3)o2)cc1 (centres undefined) -18.3%
CCOc1ccc(C2NC(=S)NC3=C2CCc2ccccc23)cc1 (centres undefined) -16.9%
CCNC(=O)CCc1nc(-c2ccc(C)cc2)no1 8.03%
Clc1ccc(C[n+]2cc(-c3ccc(Cl)cc3)n3c2CCC3)cc1 -12.4%
COc1ccc(OC)c(-n2c(-c3ccn[nH]3)n[nH]c2=S)c1 -7.17%
O=C(N/N=C/c1ccccn1)c1cccnc1 -13%
CC(=O)NNC(=O)c1csc(Cc2c(Cl)sc3ccc(Cl)cc23)n1 -2.59%
Oc1c(Br)cc(/C=N/NC(=S)NCC2CCCO2)cc1Br (centres undefined) -4.26%
CCC(C)(C)NC(=O)C(c1ccc(O)cc1)N(C(=O)Cn1nnc2ccccc21)c1ccc(NC(C)=O)cc1 (centres undefined) -11.7%
COc1ccc(COCC(O)CN2CCC(C(N)=O)CC2)cc1 (centres undefined) -1.62%
Cc1nc2c(ncn2-c2ccccc2)c(=O)n1NC(=O)CN1CCCC1 -14.3%

Signal enhancement, active:
O=C(CCS(=O)(=O)Cc1ccccc1F)NCCCN1CCCCC1 35.1%
Cn1ccc(=NC=C(C#N)C#N)c2ccccc21 30.3%
Clc1cccc(CN2COc3c(cc(Cl)c4cccnc34)C2)c1 46.8%
CCc1cc2c(=O)c(-c3nc4ccccc4n3C)c(CCCC(=O)O)oc2cc1OC(=O)C(C)(C)C 32.3%
O=C(NCCC1=CCCCC1)c1ccc(Cl)c([N+](=O)[O-])c1 59.6%
COc1ccc(/C=C/C(=O)Nc2ccc(C34CC5CC(CC(O)(C5)C3)C4)cc2)cc1OC 45.6%
CCOC(=O)Cn1nnnc1C 38.2%
Cc1cc(C)nc(S/C=C/C(=O)c2ccccc2)n1 45.8%
O=C(Nc1nnc(-c2ccc(Cl)cc2)o1)c1ccccc1Br 108%
